Reference: paper PMC9323481 (Diabetes, Obesity & Metabolism, 2022)

Tests used:
Format in all cases: in vivo, human
[1] = system: patients with type 2 diabetes and CKD; assay: Fasting plasma glucose and HbA1c; conditions: s.c. once daily, 50-300 μg; for Change in LS mean fasting plasma glucose from baseline to day 32: 32 days
[2] = system: patients with type 2 diabetes and CKD; assay: Continuous glucose monitoring
Procedure, shortened: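 Double-blind, placebo-controlled, once-daily s.c. dosing titrated 50→100→200→300 μg over 32 days. Continuous glucose monitoring gave the percentage of time with interstitial glucose in the target range of 70-180 mg/dl (3.9-10 mmol/L) over a 7-day period, at baseline and in the final week of treatment. Change analysed by Wilcoxon rank-sum test, intent-to-treat population.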

[3] = system: patients with type 2 diabetes and CKD on insulin ≥20 units per day; assay: Total daily insulin dose; conditions: participants on insulin ≥20 units per day; range –194, 20; placebo 0.0, p = .073
Procedure, shortened: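 Exploratory endpoint: change in total daily insulin dose from baseline to end of dosing, in participants on ≥20 units/day. Randomization was stratified by insulin dose (≥20 vs <20 units/day). Dosing was once-daily s.c., titrated 50-300 μg over 32 days, against placebo. Analysed by two-sample t-test with unequal variance and Satterthwaite approximation.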

[4] = system: patients with type 2 diabetes and CKD; assay: Bodyweight; conditions: p < .001
Procedure, shortened: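 Randomized 1:1, double-blind; test compound or placebo given s.c. once daily each morning. Test compound dose titration: 50 μg for 4 days, 100 μg for 7 days, 200 μg for 7 days, then 300 μg for 14 days. Percentage and absolute change in bodyweight from baseline, intent-to-treat population. ANCOVA with treatment as fixed factor and baseline as covariate.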

[5] = system: patients with type 2 diabetes and CKD; assay: UACR and eGFR
Procedure, shortened: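 Exploratory endpoints: change from baseline in mean urinary albumin-to-creatinine ratio (UACR) and eGFR. Dosing was randomized, double-blind, once-daily s.c., titrated 50-300 μg over 32 days, against placebo. Change in UACR was analysed by t-test with unequal variance. Continuous endpoints were analysed by ANCOVA with baseline as covariate, intent-to-treat population.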

[6] = system: patients with type 2 diabetes and CKD; assay: Supine blood pressure and heart rate
Procedure, shortened: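 Vital signs, blood pressure and 24-h pulse rate were safety endpoints, taken as change from baseline. Randomized double-blind design: once-daily morning s.c. test compound titrated 50 μg (4 days), 100 μg (7 days), 200 μg (7 days), 300 μg (14 days), or placebo for 32 days. ANCOVA with baseline as covariate, as-treated population.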

[7] = system: patients with type 2 diabetes and CKD; assay: Treatment-emergent adverse events
Procedure, shortened: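 Incidence of adverse events and serious adverse events during 32 days of once-daily s.c. dosing (titrated 50→100→200→300 μg) or placebo. Clinically significant hypoglycaemia was defined as capillary or venous plasma glucose <54 mg/dl (3.0 mmol/L). Safety analyses used the as-treated population with descriptive statistics.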

[8] = system: patients with type 2 diabetes and CKD; assay: Clinical chemistry and eGFR percent change; conditions: baseline to day 32
[9] = Pharmacokinetics; conditions: repeat daily s.c. administration 50-300 μg; plasma
Procedure, shortened: (§1)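 Secondary endpoints of a 32-day trial: once-daily morning s.c. dosing titrated through 50 μg for 4 days, 100 μg for 7 days, 200 μg for 7 days and 300 μg for 14 days. Pharmacokinetic parameters and anti-drug antibody titre were summarized with descriptive statistics only.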

[10] = system: patients with type 2 diabetes and CKD; assay: Immunogenicity; conditions: serum anti-drug antibody
Procedure, shortened: as §1

Substance: cotadutide
- Change in LS mean fasting plasma glucose from baseline to day 32 ([1]; placebo 0.03): 1.09 mmol/L
- Change in LS mean fasting plasma glucose from baseline to day 32 ([1]; placebo +0.60, p = .089): –19.55 mg/dl
- Change in LS mean HbA1c from baseline to day 32 ([1]; placebo +0.01%, p < .001): –0.65%
- Mean percentage of time within target range over a 7-day period ([2]; 100 μg dose period, placebo 48.57%): 75.82%
- Mean percentage of time within target range over a 7-day period ([2]; 200 μg dose period, placebo 54.99%): 78.69%
- Mean percentage of time within target range over a 7-day period ([2]; 300 μg dose period, placebo 40.66%): 78.18%
- Time in clinically significant hypoglycaemia (glucose <54 mg/dl or <3.0 mmol/L) ([2]; CGM, entire dosing period, placebo 0.66%, p = .010): 2.01%
- Time in hypoglycaemia (glucose <70 mg/dl or <3.9 mmol/L) ([2]; CGM, entire dosing period, placebo 2.73%, p = .061): 6.07%
- Time in hyperglycaemia (glucose >180 mg/dl or 10 mmol/L) ([2]; CGM, entire dosing period, placebo 37.39%, p = .001): 10.50%
- Median absolute change in total daily insulin dose from baseline to day 32 [3]: –16.0 units per day
- LS mean change in absolute bodyweight from baseline to day 33 ([4]; 90% CI –4.2, –2.62, placebo –0.13 kg): –3.41 kg
- LS mean percentage change in bodyweight from baseline to day 33 ([4]; 90% CI –4.55, –2.83, placebo –0.21%): –3.69%
- LS mean change in eGFR ([5]; 90% CI –1.29, 3.62, placebo –1.10, p = .268): 1.17 ml/min/1.73 m^2
- Change in LS mean UACR from baseline to day 33 ([5]; all participants, placebo 5.43%, not significant): –7.65%
- Increase in LS mean heart rate from baseline to day 32 ([6]; placebo 3.14, p < .001): 14.13 beats per minute
- Increase in LS mean supine diastolic blood pressure from baseline to day 32 ([6]; placebo 3.40, p = .421): 0.57 mmHg
- Increase in LS mean supine systolic blood pressure from baseline to day 32 ([6]; placebo 8.69, p = .144): 1.44 mmHg
- Mild/moderate adverse events, participants ([7]; abstract, placebo 35.0%): 71.4%
- Treatment-emergent adverse event: Any ([7]; n = 21, as-treated, placebo 13 (65.0)): 20 (95.2) n (%)
- Treatment-emergent adverse event: Hypoglycaemia ([7]; n = 21, clinically significant, capillary or venous plasma glucose <54 mg/dl (3.0 mmol/L), placebo 1 (5.0)): 3 (14.3) n (%)
- Treatment-emergent adverse event: Decreased appetite ([7]; n = 21, placebo 0): 3 (14.3) n (%)
- Treatment-emergent adverse event: Diarrhoea ([7]; n = 21, placebo 0): 5 (23.8) n (%)
- Treatment-emergent adverse event: Flatulence ([7]; n = 21, placebo 0): 2 (9.5) n (%)
- Treatment-emergent adverse event: Leading to death (no. patients) ([7]; n = 21, placebo 0): 1 (4.8) n (%)
- Treatment-emergent adverse event: Serious related to cotadutide ([7]; n = 21, placebo 0): 1 (4.8) n (%)
- Treatment-emergent adverse event: Dizziness ([7]; n = 21, placebo 1 (5.0)): 2 (9.5) n (%)
- Treatment-emergent adverse event: Dyspepsia ([7]; n = 21, placebo 1 (5.0)): 5 (23.8) n (%)
- Treatment-emergent adverse event: Leading to study discontinuation (no. patients) ([7]; n = 21, placebo 1 (5.0)): 2 (9.5) n (%)
- Treatment-emergent adverse event: Vomiting ([7]; n = 21, placebo 1 (5.0)): 6 (28.6) n (%)
- Treatment-emergent adverse event: Headache ([7]; n = 21, placebo 2 (10.0)): 2 (9.5) n (%)
- Treatment-emergent adverse event: Nasopharyngitis ([7]; n = 21, placebo 2 (10.0)): 3 (14.3) n (%)
- Treatment-emergent adverse event: Serious (no. patients) ([7]; n = 21, placebo 2 (10.0)): 2 (9.5) n (%)
- Treatment-emergent adverse event: Nausea ([7]; n = 21, placebo 4 (20.0)): 9 (42.9) n (%)
- Treatment-emergent adverse event: Any related to cotadutide ([7]; n = 21, placebo 7 (35.0)): 15 (71.4) n (%)
- AEs of severe hypoglycaemia ([7]; whole study): no recorded AEs
- Trends or shifts from baseline in serum chemistry [8]: no clinically meaningful trends or shifts
- Exposure at Ctrough with dose [9]: linear increased exposure
- Treatment-boosted ADA response [10]: No participants
